Assay [1] is filed under the species Rattus norvegicus. Put plainly: Maximum contractile response of thoracic aorta in albino Wistar rat in the presence of human urotensin 2 after 30 min. To be noted: 0.5 h. Format: functional. A digest of the protocol:
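Thoracic aorta from male albino Wistar rats (275–350 g), decapitated under ether anesthesia, was cut into paired strips in oxygenated Krebs–Henseleit and recorded isotonically under 5 mN load. The control strip received cumulative hU-II. The test strip received the antagonist for 30 min, then cumulative hU-II. KCl 80 mM at the end gave the maximal contraction. pK_B = log(dose ratio − 1) − log[antagonist], slope assumed −1.0, averaged over individual values. Competition was checked by Schild plot.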

Assay [2] is filed under the species Rattus norvegicus. Put plainly: Maximum contractile response of thoracic aorta in albino Wistar rat after 30 min. It is filed as functional. To be noted: for EC50: 0.5 h.
For assay [3], the target named is T1, Urotensin-2 receptor (Homo sapiens, UniProt Q9UKP6).
T1 sequence (Q9UKP6 whole entry): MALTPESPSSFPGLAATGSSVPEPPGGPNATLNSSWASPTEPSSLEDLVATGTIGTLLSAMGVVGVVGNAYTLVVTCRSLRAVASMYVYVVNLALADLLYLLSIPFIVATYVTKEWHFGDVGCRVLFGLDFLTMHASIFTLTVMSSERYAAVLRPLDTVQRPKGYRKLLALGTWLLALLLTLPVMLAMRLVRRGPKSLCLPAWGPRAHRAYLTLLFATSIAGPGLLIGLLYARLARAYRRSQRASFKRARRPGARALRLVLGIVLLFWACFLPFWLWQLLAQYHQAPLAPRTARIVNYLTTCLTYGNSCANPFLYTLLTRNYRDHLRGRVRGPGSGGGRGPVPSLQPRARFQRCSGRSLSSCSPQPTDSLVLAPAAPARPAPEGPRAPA
Put plainly: Displacement of [125I]urotensin 2 from human UT receptor expressed in CHO-K1 cells. Format: cell-based. On the technique in general: Displacement assays read how much labelled ligand stays bound in the presence of the test substance.

The target in assay [4] is T2, Urotensin-2 receptor (Rattus norvegicus, UniProt P49684).
T2 sequence (P49684 whole entry): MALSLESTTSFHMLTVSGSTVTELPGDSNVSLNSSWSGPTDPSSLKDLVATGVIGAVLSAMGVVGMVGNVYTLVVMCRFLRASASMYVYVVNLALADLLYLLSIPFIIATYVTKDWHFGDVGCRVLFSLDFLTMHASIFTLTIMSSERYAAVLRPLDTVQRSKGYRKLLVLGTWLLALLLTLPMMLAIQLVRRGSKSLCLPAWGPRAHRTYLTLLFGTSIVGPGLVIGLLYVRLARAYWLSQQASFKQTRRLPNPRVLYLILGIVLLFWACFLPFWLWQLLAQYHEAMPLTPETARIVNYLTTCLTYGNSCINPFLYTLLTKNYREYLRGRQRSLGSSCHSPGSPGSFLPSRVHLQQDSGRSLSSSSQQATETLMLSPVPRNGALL
Put plainly: Antagonist activity at rat UT receptor. The following applies: read-out: pA2 (converted). It is filed as functional. The method, boiled down:
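The control strip received cumulative hU-II. The test strip received the antagonist for 30 min, then cumulative hU-II. KCl 80 mM at the end gave the maximal contraction. pK_B = log(dose ratio − 1) − log[antagonist], slope assumed −1.0, averaged over individual values. Competition was checked by Schild plot.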

Active and inactive are the calls of the source. The rule behind the calls is not given here.

On to `CC(C)[C@H](NC(=O)[C@@H]1CSSC(C)(C)[C@H](NC(=O)[C@@H](N)CC(=O)O)C(=O)N[C@@H](Cc2ccccc2)C(=O)N[C@H](Cc2c[nH]c3ccccc23)C(=O)N[C@H](CCCN)C(=O)N[C@@H](Cc2ccc(O)cc2)C(=O)N1)C(=O)O` [listing 1 of 2 here], for which the maximal response (Emax) in the assay listed under Rattus norvegicus [1] is 25%.
Same read-out and setting: under `CC(C)[C@H](NC(=O)[C@@H]1CSSC[C@H](NC(=O)[C@@H](N)CC(=O)O)C(=O)N[C@@H](Cc2ccccc2)C(=O)N[C@@H](Cc2c[nH]c3ccccc23)C(=O)N[C@@H](CCCN)C(=O)N[C@@H](Cc2ccc(O)cc2)C(=O)N1)C(=O)O` [listing 1 of 2 here] stands 36%.
For `CC(C)[C@H](NC(=O)[C@@H]1CSSC(C)(C)[C@@H](NC(=O)[C@@H](N)CC(=O)O)C(=O)N[C@@H](Cc2ccccc2)C(=O)N[C@@H](Cc2c[nH]c3ccccc23)C(=O)N[C@@H](CCCN)C(=O)N[C@@H](Cc2ccc(O)cc2)C(=O)N1)C(=O)O`, the Activity entry in the assay listed under Rattus norvegicus [2] (filed as partial agonist) was “Partial agonist”.
`CC(C)[C@H](NC(=O)[C@@H]1CSSC(C)(C)[C@@H](NC(=O)[C@@H](N)CC(=O)O)C(=O)N[C@@H](Cc2ccccc2)C(=O)N[C@H](Cc2c[nH]c3ccccc23)C(=O)N[C@@H](CCCN)C(=O)N[C@@H](Cc2ccc(O)cc2)C(=O)N1)C(=O)O`: the result in the assay filed under Rattus norvegicus [2] was inactive.
Consider `CC(C)[C@H](NC(=O)[C@@H]1CSSC(C)(C)[C@H](NC(=O)[C@@H](N)CC(=O)O)C(=O)N[C@@H](Cc2ccccc2)C(=O)N[C@H](Cc2c[nH]c3ccccc23)C(=O)N[C@@H](CCCCN)C(=O)N[C@@H](Cc2ccc(O)cc2)C(=O)N1)C(=O)O` [listing 1 of 2 here], for which the Ki at Urotensin-2 receptor [3] is 0.00126 µM (antagonist). The molecule further had a concentration giving a half-maximal response (EC50) in the assay filed under Rattus norvegicus [2] of 0.0631 µM.
As to `CC(C)[C@H](NC(=O)[C@@H]1CSSC(C)(C)[C@H](NC(=O)[C@@H](N)CC(=O)O)C(=O)N[C@@H](Cc2ccccc2)C(=O)N[C@@H](Cc2c[nH]c3ccccc23)C(=O)N[C@@H](CCCCN)C(=O)N[C@@H](Cc2ccc(O)cc2)C(=O)N1)C(=O)O` [listing 1 of 2 here], the EC50 in the assay listed under Rattus norvegicus [2] was 0.000251 µM.
`CC(C)[C@H](NC(=O)[C@@H]1CSSC[C@H](NC(=O)[C@H](CC(=O)O)NC(=O)[C@@H]2CCCN2C(=O)[C@@H](NC(=O)[C@@H](N)CCC(=O)O)[C@@H](C)O)C(=O)N[C@@H](Cc2ccccc2)C(=O)N[C@@H](Cc2c[nH]c3ccccc23)C(=O)N[C@@H](CCCCN)C(=O)N[C@@H](Cc2ccc(O)cc2)C(=O)N1)C(=O)O` [HUMAN UROTENSIN II] showed an EC50 in the assay filed under Rattus norvegicus [2] of 0.00501 µM. Besides, in the assay listed under Rattus norvegicus [1], the Emax is 100%.
Consider `CC(C)[C@H](NC(=O)[C@@H]1CSSC(C)(C)[C@H](NC(=O)[C@@H](N)CC(=O)O)C(=O)N[C@@H](Cc2ccccc2)C(=O)N[C@@H](Cc2c[nH]c3ccccc23)C(=O)N[C@@H](CCCN)C(=O)N[C@@H](Cc2ccc(O)cc2)C(=O)N1)C(=O)O` [listing 1 of 2 here], for which the Ki on Urotensin-2 receptor [3] is 0.0158 µM (antagonist).
On to `CC(C)[C@H](NC(=O)[C@@H]1CSSC(C)(C)[C@H](NC(=O)[C@@H](N)CC(=O)O)C(=O)N[C@@H](Cc2ccccc2)C(=O)N[C@@H](Cc2c[nH]c3ccccc23)C(=O)N[C@@H](CCCCN)C(=O)N[C@@H](Cc2ccc(O)cc2)C(=O)N1)C(=O)O` [listing 2 of 2 here], for which, in the assay listed under Rattus norvegicus [1], the maximal effect (Emax) is 97%.
The same measure, in the same setting: under `CC(C)[C@H](NC(=O)[C@@H]1CSSC(C)(C)[C@H](NC(=O)[C@@H](N)CC(=O)O)C(=O)N[C@@H](Cc2ccccc2)C(=O)N[C@@H](Cc2c[nH]c3ccccc23)C(=O)N[C@@H](CCCN)C(=O)N[C@@H](Cc2ccc(O)cc2)C(=O)N1)C(=O)O` [listing 2 of 2 here] stands 22%.
On to `CC(C)[C@H](NC(=O)[C@@H]1CSSC(C)(C)[C@H](NC(=O)[C@@H](N)CC(=O)O)C(=O)N[C@@H](Cc2ccccc2)C(=O)N[C@H](Cc2c[nH]c3ccccc23)C(=O)N[C@H](CCCN)C(=O)N[C@@H](Cc2ccc(O)cc2)C(=O)N1)C(=O)O` [listing 2 of 2 here], for which the Ki on Urotensin-2 receptor [3] is 0.398 µM (antagonist).
Turning to `CC(C)[C@H](NC(=O)[C@@H]1CSSC[C@H](NC(=O)[C@@H](N)CC(=O)O)C(=O)N[C@@H](Cc2ccccc2)C(=O)N[C@H](Cc2c[nH]c3ccccc23)C(=O)N[C@@H](CCCCN)C(=O)N[C@@H](Cc2ccc(O)cc2)C(=O)N1)C(=O)O` [listing 1 of 2 here], the maximal effect (Emax) in the assay filed under Rattus norvegicus [1] amounted to 42%.
On to `CC(C)[C@H](NC(=O)[C@@H]1CSSC[C@H](NC(=O)[C@@H](N)CC(=O)O)C(=O)N[C@@H](Cc2ccccc2)C(=O)N[C@H](Cc2c[nH]c3ccccc23)C(=O)N[C@@H](CCCN)C(=O)N[C@@H](Cc2ccc(O)cc2)C(=O)N1)C(=O)O`, for which the Ki at Urotensin-2 receptor [3] is 0.0126 µM (antagonist). Also, on Urotensin-2 receptor [4], the Kb is 0.01 µM (antagonist).
As for `CC(C)[C@H](NC(=O)[C@@H]1CSSC(C)(C)[C@H](NC(=O)[C@@H](N)CC(=O)O)C(=O)N[C@@H](Cc2ccccc2)C(=O)N[C@H](Cc2c[nH]c3ccccc23)C(=O)N[C@@H](CCCN)C(=O)N[C@@H](Cc2ccc(O)cc2)C(=O)N1)C(=O)O`, the Ki on Urotensin-2 receptor [3] is 2 µM (antagonist). In the assay listed under Rattus norvegicus [2], the result was inactive.
Turning to `CC(C)[C@H](NC(=O)[C@@H]1CSSC[C@H](NC(=O)[C@@H](N)CC(=O)O)C(=O)N[C@@H](Cc2ccccc2)C(=O)N[C@@H](Cc2c[nH]c3ccccc23)C(=O)N[C@@H](CCCCN)C(=O)N[C@@H](Cc2ccc(O)cc2)C(=O)N1)C(=O)O` [listing 1 of 2 here], the maximum response (Emax) in the assay listed under Rattus norvegicus [1] amounted to 100%.
`CC(C)[C@H](NC(=O)[C@@H]1CSSC[C@@H](NC(=O)[C@@H](N)CC(=O)O)C(=O)N[C@@H](Cc2ccccc2)C(=O)N[C@H](Cc2c[nH]c3ccccc23)C(=O)N[C@@H](CCCN)C(=O)N[C@@H](Cc2ccc(O)cc2)C(=O)N1)C(=O)O`: the result in the assay filed under Rattus norvegicus [2] was inactive.
Consider `CC(C)[C@H](NC(=O)[C@@H]1CSSC(C)(C)[C@@H](NC(=O)[C@@H](N)CC(=O)O)C(=O)N[C@@H](Cc2ccccc2)C(=O)N[C@H](Cc2c[nH]c3ccccc23)C(=O)N[C@H](CCCN)C(=O)N[C@@H](Cc2ccc(O)cc2)C(=O)N1)C(=O)O`, for which the Activity result in the assay filed under Rattus norvegicus [2] (filed as partial agonist) is “Partial agonist”.
Turning to `CC(C)[C@H](NC(=O)[C@@H]1CSSC[C@H](NC(=O)[C@@H](N)CC(=O)O)C(=O)N[C@@H](Cc2ccccc2)C(=O)N[C@@H](Cc2c[nH]c3ccccc23)C(=O)N[C@@H](CCCN)C(=O)N[C@@H](Cc2ccc(O)cc2)C(=O)N1)C(=O)O` [listing 2 of 2 here], the inhibition constant Ki at Urotensin-2 receptor [3] is 0.01 µM (antagonist). In addition, the Kb at Urotensin-2 receptor [4] was 0.0501 µM (antagonist).
For the molecule `CC(C)[C@H](NC(=O)[C@@H]1CSSC[C@H](NC(=O)[C@@H](N)CC(=O)O)C(=O)N[C@@H](Cc2ccccc2)C(=O)N[C@H](Cc2c[nH]c3ccccc23)C(=O)N[C@@H](CCCCN)C(=O)N[C@@H](Cc2ccc(O)cc2)C(=O)N1)C(=O)O` [listing 2 of 2 here], the Ki on Urotensin-2 receptor [3] was 0.00126 µM (antagonist). This molecule also gave a concentration giving a half-maximal response (EC50) in the assay listed under Rattus norvegicus [2] of 0.0631 µM.
As for `CC(C)[C@H](NC(=O)[C@@H]1CSSC(C)(C)[C@H](NC(=O)[C@@H](N)CC(=O)O)C(=O)N[C@@H](Cc2ccccc2)C(=O)N[C@H](Cc2c[nH]c3ccccc23)C(=O)N[C@@H](CCCCN)C(=O)N[C@@H](Cc2ccc(O)cc2)C(=O)N1)C(=O)O` [listing 2 of 2 here], in the assay filed under Rattus norvegicus [1], the Emax was determined as 33%.
The molecule `CC(C)[C@H](NC(=O)[C@@H]1CSSC[C@H](NC(=O)[C@@H](N)CC(=O)O)C(=O)N[C@@H](Cc2ccccc2)C(=O)N[C@@H](Cc2c[nH]c3ccccc23)C(=O)N[C@@H](CCCCN)C(=O)N[C@@H](Cc2ccc(O)cc2)C(=O)N1)C(=O)O` [listing 2 of 2 here] gave a 50% effective concentration (EC50) in the assay listed under Rattus norvegicus [2] of 0.00251 µM.
Regarding `CC(C)[C@H](NC(=O)[C@@H]1CSSC[C@@H](NC(=O)[C@@H](N)CC(=O)O)C(=O)N[C@@H](Cc2ccccc2)C(=O)N[C@@H](Cc2c[nH]c3ccccc23)C(=O)N[C@@H](CCCN)C(=O)N[C@@H](Cc2ccc(O)cc2)C(=O)N1)C(=O)O`, the Activity entry in the assay listed under Rattus norvegicus [2] (filed as partial agonist) is “Partial agonist”.

In general, Emax refers to the greatest response seen or fitted, relative to the assay's reference. Usually Ki stands for the equilibrium dissociation constant of an inhibitor or competing ligand from its target. Usually EC50 stands for the concentration giving half of the maximal effect. Low values mean an effect from little substance, high ones a need for much substance.

Values taken from ChEMBL document CHEMBL1139480, “Urotensin-II receptor ligands. From agonist to antagonist activity” (J Med Chem, 2005).
